Test results taken from ChEMBL document CHEMBL4373735, “N-alkyl-hydroxybenzoyl anilide hydroxamates as dual inhibitors of HDAC and HSP90, downregulating IFN-γ induced PD-L1 expression” (Eur J Med Chem, 2020).

Tests used:
[1] = species on record: Homo sapiens; assay: Selectivity ratio of IC50 for HDAC1 (unknown origin) to IC50 for HDAC6 (unknown origin)
[2] = system: HCT-116; assay: cells; format: functional; conditions: Homo sapiens, HCT-116, 48 h
[3] = system: NCI-H1975; assay: cells; format: functional; conditions: Homo sapiens, NCI-H1975, 48 h
[4] = system: A549; assay: Antiproliferative activity against human A549 cells assessed as cell growth inhibition after 48 hrs by sulforhodamine B assay; format: functional
Outline: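 Cells seeded at 5000/well overnight; baseline plate fixed with 10% TCA at time of compound addition (T0). Treated with DMSO or graded doses for 48 h, fixed with 10% TCA, stained with 0.4% (w/v) SRB in 1% acetic acid, washed with 1% acetic acid, dye solubilised in 10 mM Trizma base, absorbance at 515 nm. GI50 from T0-corrected growth; at least three independent experiments, SD reported.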

[5] = molecular target: Histone deacetylase; format: cell-based, Homo sapiens; conditions: hela
[6] = molecular target: Heat shock protein HSP 90-alpha (Homo sapiens, UniProt P07900); assay: Inhibition of FITC-geldanamycin binding to recombinant human full-length C-terminal His-tagged HSP90alpha expressed in Escherichia coli after 3 hrs by fluorescence polarization assay
[7] = cells; format: ADME, cell-based; conditions: Homo sapiens, SC9
[8] = molecular target: Histone deacetylase 1 (Homo sapiens, UniProt Q13547); assay: Inhibition of HDAC1 (unknown origin)
Chain of Histone deacetylase 1 (Q13547 whole entry): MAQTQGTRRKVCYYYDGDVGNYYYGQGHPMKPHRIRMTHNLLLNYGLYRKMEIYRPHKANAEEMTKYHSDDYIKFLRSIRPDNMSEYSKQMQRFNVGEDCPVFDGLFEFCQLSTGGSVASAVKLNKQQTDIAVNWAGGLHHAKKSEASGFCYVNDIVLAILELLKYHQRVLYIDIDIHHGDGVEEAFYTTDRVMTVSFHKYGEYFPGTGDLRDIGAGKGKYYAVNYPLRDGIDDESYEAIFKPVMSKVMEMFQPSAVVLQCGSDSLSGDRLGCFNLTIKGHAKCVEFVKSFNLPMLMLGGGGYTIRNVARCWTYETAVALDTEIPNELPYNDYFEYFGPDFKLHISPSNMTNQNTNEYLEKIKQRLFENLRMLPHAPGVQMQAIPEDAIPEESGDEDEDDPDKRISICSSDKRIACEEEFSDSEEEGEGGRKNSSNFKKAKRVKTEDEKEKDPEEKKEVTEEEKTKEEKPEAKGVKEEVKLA

## O=C(CCCCCCC(=O)Nc1ccc(-c2cn(Cc3ccc(F)cc3)nn2)cc1)NO
[1]
  Ratio IC50: 51

## CC(C)c1cc(C(=O)N(c2ccc(NC(=O)CCCCCCC(=O)NO)cc2)C(C)C)c(O)cc1O
[2]
  GI50: > 10000 nM
[3]
  GI50: > 10000 nM
[4]; Homo sapiens, A549, 48 h
  GI50: > 10000 nM
[5]
  IC50: > 1000 nM
[6]
  IC50: > 1000 nM

## O=C(CCCCC[C@@H](NC(=O)c1ccccc1)C(=O)Nc1ccccc1)NO
[7]
  IC50: 73 nM
[8]
  IC50: 12.1 nM

## C=CCNC1=C2C[C@@H](C)C[C@H](OC)[C@H](O)[C@@H](C)/C=C(\C)[C@H](OC(N)=O)[C@@H](OC)/C=C\C=C(/C)C(=O)NC(=CC1=O)C2=O (stereo in doubt) [TANESPIMYCIN]
[2]
  GI50: 340 nM
[3]
  GI50: 160 nM
[4]; Homo sapiens, A549, 48 h
  GI50: 7.5 nM
[5]
  IC50: > 1000 nM

## CC(C)c1cc(C(=O)Nc2ccc(NC(=O)CCCCCCC(=O)NO)cc2)c(O)cc1O
[2]
  GI50: 5430 nM
[3]
  GI50: > 10000 nM
[4]; Homo sapiens, A549, 48 h
  GI50: > 10000 nM
[5]
  IC50: 415 nM
[6]
  IC50: > 1000 nM

## CC(C)c1cc(C(=O)N(C)c2ccc(NC(=O)CCCCCC(=O)NO)cc2)c(O)cc1O
[2]
  GI50: 3780 nM
[3]
  GI50: 690 nM
[4]; Homo sapiens, A549, 48 h
  GI50: 2830 nM
[5]
  IC50: 391 nM
[6]
  IC50: 169 nM

## CCN(C(=O)c1cc(C(C)C)c(O)cc1O)c1ccc(NC(=O)CCCCCCC(=O)NO)cc1
[2]
  GI50: 3560 nM
[3]
  GI50: 1380 nM
[4]; Homo sapiens, A549, 48 h
  GI50: 5630 nM
[5]
  IC50: 462 nM
[6]
  IC50: 186 nM

## CC(C)c1cc(C(=O)N(C)c2cccc(NC(=O)CCCCCCC(=O)NO)c2)c(O)cc1O
[2]
  GI50: 1170 nM
[3]
  GI50: 1660 nM
[4]; Homo sapiens, A549, 48 h
  GI50: 2300 nM
[5]
  IC50: 211 nM
[6]
  IC50: 302 nM

## O=C(CCCCCCC(=O)Nc1ccccc1)NO [VORINOSTAT]
[4]
  GI50: 1020 nM
[6]
  IC50: > 500 nM

## CC(C)c1cc(C(=O)Nc2cccc(NC(=O)CCCCCCC(=O)NO)c2)c(O)cc1O
[2]
  GI50: 6230 nM
[3]
  GI50: > 10000 nM
[4]; Homo sapiens, A549, 48 h
  GI50: > 10000 nM
[5]
  IC50: 106 nM
[6]
  IC50: > 1000 nM

## O=C(CCCCC[C@@H](NC(=O)c1ccccc1)C(=O)Nc1ccc2ncccc2c1)NO
[7]
  IC50: 90 nM
[8]
  IC50: 3.5 nM

## CC(C)c1cc(C(=O)Nc2ccccc2NC(=O)CCCCCCC(=O)NO)c(O)cc1O
[2]
  GI50: 4920 nM
[3]
  GI50: > 10000 nM
[4]; Homo sapiens, A549, 48 h
  GI50: > 10000 nM
[5]
  IC50: > 1000 nM
[6]
  IC50: > 1000 nM

## CC(C)c1cc(C(=O)N(C)c2ccc(NC(=O)CCCCCCCCC(=O)NO)cc2)c(O)cc1O
[2]
  GI50: 590 nM
[3]
  GI50: 210 nM
[4]; Homo sapiens, A549, 48 h
  GI50: 1080 nM
[5]
  IC50: 672 nM

## CCN(C(=O)c1cc(C(C)C)c(O)cc1O)c1cccc(NC(=O)CCCCCCC(=O)NO)c1
[2]
  GI50: 1120 nM
[3]
  GI50: 940 nM
[4]; Homo sapiens, A549, 48 h
  GI50: 1590 nM
[5]
  IC50: 126 nM
[6]
  IC50: 146 nM
